# In ChEMBL document CHEMBL5131565, “Structure-Guided Optimization of Small-Molecule Folate Uptake Inhibitors Targeting the Energy-Coupling Factor Transporters” (J Med Chem, 2022):
# What was measured:
# [1] = target: T1, Energy-coupling factor transporter transmembrane protein EcfT (Lactobacillus casei) (UniProt A0A510WMC0); experiment: Inhibition of Lactobacillus casei ECF-FolT assessed as inhibition of radiolabelled folic acid uptake at 50 uM pre-incubated for 10 mins followed tritium labeled folic acid addition measured after 30 mins by liquid scintillation analysis relative to control; conditions: Lacticaseibacillus casei, time 40.0 min
# T1 sequence (whole entry): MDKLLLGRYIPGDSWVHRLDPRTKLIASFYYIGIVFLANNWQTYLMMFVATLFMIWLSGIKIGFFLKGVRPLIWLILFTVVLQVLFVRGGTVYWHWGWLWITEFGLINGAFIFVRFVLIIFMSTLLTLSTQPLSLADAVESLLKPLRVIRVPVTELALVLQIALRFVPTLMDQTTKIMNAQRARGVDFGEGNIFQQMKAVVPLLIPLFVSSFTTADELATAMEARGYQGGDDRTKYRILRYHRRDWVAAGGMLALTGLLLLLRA
# Summary of the method: (§1)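 Whole-cell *L. casei* assay of ECF-FolT-mediated folate uptake. Compounds were first tested at 50 μM and reported as % inhibition. IC50 was determined for those giving more than 70% inhibition at 50 μM. Data come from two independent experiments, each run in duplicate.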
# [2] = target: T2, Energy-coupling factor transporter transmembrane protein EcfT (Lactobacillus casei, UniProt A0A510WMC0); experiment: Inhibition of Lactobacillus casei ECF-FolT assessed as inhibition of radiolabelled folic acid uptake pre-incubated for 10 mins followed tritium labeled folic acid addition measured after 30 mins by liquid scintillation analysis; design: species or system Lacticaseibacillus casei; summary of the method: as §1
# T2 sequence (A0A510WMC0 whole entry): T1 sequence (whole entry)
# A549 = experiment: Cytotoxicity against human A549 cells assessed as reduction in cell viability measured after 48 hrs by MTT assay; type: toxicity, cell-based
# Streptococcus pneumoniae [3] = experiment: Antibacterial activity against penicillin-resistant Streptococcus pneumoniae DSM-11865 measured after 24 hrs by CLSI protocol based microbroth dilution method; type: functional
# Enterococcus faecium [4] = experiment: Antibacterial activity against vancomycin-resistant Enterococcus faecium DSM-17050 measured after 24 hrs by CLSI protocol based microbroth dilution method; type: functional
# Enterococcus faecium [5] = experiment: Antibacterial activity against Enterococcus faecium DSM-20477 measured after 24 hrs by CLSI protocol based microbroth dilution method; type: functional
# [6] = Kinetic solubility of the compound; type: physicochemical; conditions: read-out: Kinetic_solubility
# HEK293 = experiment: Cytotoxicity against HEK293 cells assessed as reduction in cell viability measured after 48 hrs by MTT assay; type: toxicity, cell-based, Homo sapiens
# Staphylococcus aureus = experiment: Antibacterial activity against Staphylococcus aureus Newman measured after 24 hrs by CLSI protocol based microbroth dilution method; type: functional
# Streptococcus pneumoniae [7] = experiment: Antibacterial activity against Streptococcus pneumoniae DSM-20566 measured after 24 hrs by CLSI protocol based microbroth dilution method; type: functional
# HepG2 = experiment: Cytotoxicity against human HepG2 cells assessed as reduction in cell viability measured after 48 hrs by MTT assay; type: toxicity, cell-based
smiles,measurement,setting,value
O=C(O)c1sc(-c2ccc(Cl)c(Cl)c2)cc1NC(=O)N(Cc1ccccc1)c1ccccc1,inhibition,[1],91.3%
same,IC50,[2],2.94 µM
CCCCCCNC(=O)Nc1cc(-c2cccc([N+](=O)[O-])c2)sc1C(=O)O,inhibition,[1],65.3%
same,IC50,[2],43.3 µM
CCCCN(CCc1ccccc1)C(=O)Nc1cc(-c2ccc(Cl)c(Cl)c2)sc1C(=O)O,inhibition,[1],57.8%
O=C(NCc1ccccn1)Nc1cc(-c2ccc(Cl)c(Cl)c2)sc1C(=O)O,inhibition,[1],59%
COc1ccc(CNC(=O)Nc2cc(-c3ccc(Cl)c(Cl)c3)sc2C(=O)O)cc1,inhibition,[1],54.3%
CCCCCCNC(=O)Nc1cc(-c2ccc(C(F)(F)F)cc2)sc1C(=O)O,inhibition,[1],27.1%
CCN(Cc1ccccc1)C(=O)Nc1cc(-c2ccc(Oc3ccccc3)cc2)sc1C(=O)O,inhibition,[1],97%
same,IC50,[2],10.1 µM
CC(C)NC(=O)Nc1cc(-c2ccc(Cl)c(Cl)c2)sc1C(=O)O,inhibition,[1],39.3%
O=C(NCCc1ccccc1)Nc1cc(-c2ccc(Cl)c(Cl)c2)sc1C(=O)O,inhibition,[1],91.7%
same,IC50,[2],15.3 µM
O=C(NCc1ccncc1)Nc1cc(-c2ccc(Cl)c(Cl)c2)sc1C(=O)O,inhibition,[1],54%
CN(Cc1ccccc1)C(=O)Nc1cc(-c2ccc(Cl)c(Cl)c2)sc1C(=O)O,inhibition,[1],86.9%
same,IC50,[2],10 µM
CCCCCCNC(=O)Nc1cc(-c2cccc(Cl)c2)sc1C(=O)O,inhibition,[1],36.2%
CCCCN(C(=O)Nc1cc(-c2ccc(Cl)c(Cl)c2)sc1C(=O)O)c1ccccc1,IC50,A549,> 100 µM
same,MIC,Streptococcus pneumoniae [3],0.5 µM
same,MIC,Enterococcus faecium [4],2 µM
same,inhibition,[1],99.6%
same,MIC,Enterococcus faecium [5],8 µM
same,solubility kinetic,[6],107 µM
same,IC50,HEK293,52.5 µM
same,MIC,Staphylococcus aureus,23 µM
same,MIC,Streptococcus pneumoniae [7],2 µM
same,IC50,HepG2,95.6 µM
same,IC50,[2],2.35 µM
CCCCN(Cc1ccccc1)C(=O)Nc1cc(-c2ccc(Cl)c(Cl)c2)sc1C(=O)O,inhibition,[1],42.5%
CCCCCCNC(=O)Nc1cc(-c2ccc(Cl)c(Cl)c2)sc1C(=O)O,inhibition,[1],72.2%
same,IC50,[2],28.5 µM
CCCCCCNC(=O)Nc1cc(-c2cc(Cl)ccc2Cl)sc1C(=O)O,inhibition,[1],93.4%
same,IC50,[2],21.8 µM
CCCCCCNC(=O)Nc1cc(-c2ccc(Cl)cc2Cl)sc1C(=O)O,inhibition,[1],67.9%
CCCCCCNC(=O)Nc1cc(-c2ccc(Cl)cc2)sc1C(=O)O,inhibition,[1],27.2%
CCCCN(C(=O)Nc1c(-c2cc(Cl)ccc2Cl)csc1C(=O)O)c1ccccc1,inhibition,[1],73.4%
same,IC50,[2],17 µM
CCCCCCNC(=O)Nc1c(C(=O)O)cccc1-c1ccc(Cl)c(Cl)c1,inhibition,[1],65.4%
CCCCN(C(=O)Nc1c(-c2ccc(Oc3ccccc3)cc2)csc1C(=O)O)c1ccccc1,IC50,A549,49.3 µM
same,MIC,Streptococcus pneumoniae [3],16 µM
same,MIC,Enterococcus faecium [4],8 µM
same,inhibition,[1],100%
same,MIC,Enterococcus faecium [5],16 µM
same,solubility kinetic,[6],> 200 µM
same,IC50,HEK293,25.5 µM
same,MIC,Staphylococcus aureus,16 µM
same,MIC,Streptococcus pneumoniae [7],4 µM
same,IC50,HepG2,57 µM
same,IC50,[2],3.9 µM
O=C(NCc1ccccc1)Nc1cc(-c2ccc(Cl)c(Cl)c2)sc1C(=O)O,inhibition,[1],71.1%
same,IC50,[2],17.8 µM
O=C(Nc1ccccc1)Nc1cc(-c2ccc(Cl)c(Cl)c2)sc1C(=O)O,inhibition,[1],86.8%
same,IC50,[2],14.4 µM
CCCCCCNC(=O)Nc1cc(-c2ccccc2)sc1C(=O)O,inhibition,[1],25.1%
CCCCCCNc1c(-c2ccc(Cl)c(Cl)c2)csc1C(=O)O,inhibition,[1],95.2%
Nc1c(-c2ccc(Cl)c(Cl)c2)csc1C(=O)O,inhibition,[1],< 10%
CCCCCCNC(=O)Nc1sc(-c2ccc(Cl)c(Cl)c2)cc1C(=O)O,inhibition,[1],17.9%
CCCCCCNC(=O)Nc1scc(-c2ccc(Cl)c(Cl)c2)c1C(=O)O,inhibition,[1],87.5%
same,IC50,[2],18.5 µM
O=C(O)c1sc(-c2ccc(Cl)c(Cl)c2)cc1NC(=O)N(Cc1ccccc1)Cc1ccccc1,inhibition,[1],85.1%
same,IC50,[2],24 µM
CCN(Cc1ccccc1)C(=O)Nc1cc(-c2ccc(OC(F)(F)F)cc2)sc1C(=O)O,inhibition,[1],67.2%
CCN(Cc1ccccc1)C(=O)Nc1cc(-c2ccc(C)cc2)sc1C(=O)O,inhibition,[1],38.9%
CCN(Cc1ccccc1)C(=O)Nc1cc(-c2ccc(Br)cc2)sc1C(=O)O,inhibition,[1],52.3%
CCCCNC(=O)Nc1cc(-c2ccc(Cl)c(Cl)c2)sc1C(=O)O,inhibition,[1],61.9%
CCN(Cc1ccccc1)C(=O)Nc1cc(-c2ccc(Cl)c(Cl)c2)sc1C(=O)O,inhibition,[1],89.4%
same,IC50,[2],11.4 µM
CCCCCCNC(=O)Nc1ccsc1C(=O)O,inhibition,[1],< 10%
CCCCCCNC(=O)Nc1cc(-c2ccc(OC)cc2)sc1C(=O)O,inhibition,[1],12.1%
O=C(O)CCCNC(=O)Nc1cc(-c2ccc(Cl)c(Cl)c2)sc1C(=O)O,inhibition,[1],0.2%
CCN(Cc1ccccc1)C(=O)Nc1cc(-c2cc(Cl)cc(Cl)c2)sc1C(=O)O,inhibition,[1],22%
CCN(Cc1ccccc1)C(=O)Nc1cc(-c2ccc(C#N)cc2)sc1C(=O)O,inhibition,[1],18.3%
CCCCCCNC(=O)Nc1c(-c2ccc(Cl)c(Cl)c2)csc1C(=O)O,inhibition,[1],90.6%
same,IC50,[2],6 µM
O=C(NCc1cccnc1)Nc1cc(-c2ccc(Cl)c(Cl)c2)sc1C(=O)O,inhibition,[1],58%
CCCCC(=O)Nc1c(-c2ccc(Cl)c(Cl)c2)csc1C(=O)O,inhibition,[1],31.8%
CCCCCCNC(=O)Nc1cc(-c2ccc([N+](=O)[O-])cc2)sc1C(=O)O,inhibition,[1],82.1%
same,IC50,[2],25.1 µM
CCCCCCNC(=O)Nc1cc(-c2ccc(Cl)c(C(F)(F)F)c2)sc1C(=O)O,inhibition,[1],59%
CCN(C(=O)Nc1cc(-c2ccc(Cl)c(Cl)c2)sc1C(=O)O)c1ccccc1,inhibition,[1],83.2%
same,IC50,[2],10.5 µM
NC(=O)Nc1cc(-c2ccc(Cl)c(Cl)c2)sc1C(=O)O,inhibition,[1],42.4%
CCCCCCNC(=O)Nc1cc(-c2cccc(C(F)(F)F)c2)sc1C(=O)O,inhibition,[1],52.3%
CN(C(=O)Nc1cc(-c2ccc(Cl)c(Cl)c2)sc1C(=O)O)c1ccccc1,inhibition,[1],71.5%
same,IC50,[2],23 µM
